From PubChem BioAssay AID2609 (Broad Institute, 2010)

Test system: BJeLR fibroblasts viability, Alamar Blue fluorescence, 48 h
Assay: viability loss in engineered Ras-driven BJ cells – cell-based, alamar blue fluorescence, powder samples, dose response (AID 2609)
Summary of the method: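 Medium: DMEM/M199 with heat-inactivated FBS; measure: cell viability from alamar blue fluorescence signal; schedule: 48 h compound treatment at 37 °C, ~16 h dye; signal: Alamar blue fluorescence, ex 544/em 590 nm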

Question: How did the EC50 turn out when `O=C(CCl)N=c1sccn1Cc1ccccc1Cl` was run?
Answer: The EC50 was 4940 nM.

Question: For `CCOc1ccc(Nc2nc(N)nc(CCl)n2)cc1`, which EC50 is on record?
Answer: Its EC50 is 2210 nM.

Question: For `CCCCCCCN(C(=O)CCl)c1cccc(C)c1`, which EC50 is on record?
Answer: The EC50 was 3440 nM.

Question: For `COc1cccc(N(C(=O)CCl)C(C(=O)NCCc2ccccc2)c2cccs2)c1` (centres undefined), which EC50 is on record?
Answer: Its EC50 is 2350 nM.

Question: For `COc1ccc(C(C(=O)NC2CCCCC2)N(C(=O)CCl)c2ccc(C)cc2)cc1` (centres undefined), which EC50 is on record?
Answer: Its EC50 is 8330 nM.

Question: `C=CCOc1ccccc1CN(C(=O)CCl)c1ccc2c(c1)OCO2` was tested. Which EC50 did it give?
Answer: The EC50 was 7650 nM.

Question: For `Cc1ccc(C2CC(c3cccs3)=NN2C(=O)CCl)cc1` (centres undefined), which EC50 is on record?
Answer: The EC50 was 2920 nM.

Question: `Cc1ccc(N(C(=O)CCl)C(C(=O)NC2CCCCC2)c2cccnc2)cc1C` (centres undefined) was tested. Which EC50 did it give?
Answer: The EC50 was 1400 nM.

Question: For `COc1ccc(C(C(=O)NC2CCCCC2)N(C(=O)CCl)c2cccc(Cl)c2)cc1` (centres undefined), which EC50 is on record?
Answer: The EC50 was 3190 nM.

Question: Which EC50 does the source give for `COc1ccc(N(C(=O)CCl)C(C(=O)NCCc2ccccc2)c2cccs2)cc1Cl` (centres undefined) here?
Answer: Its EC50 is 990 nM.

Question: How did the EC50 turn out when `COc1ccc(CN(CCC(c2ccccc2)c2ccc(OC(C)C)cc2)C(=O)CCl)cc1OC` (centres undefined) was run?
Answer: Its EC50 is 890 nM.

Question: For `COC(=O)[C@@H]1Cc2c([nH]c3ccccc23)C(C)(C)N1C(=O)CCl`, which EC50 is on record?
Answer: The EC50 was 4010 nM.

Question: For `Nc1nc(CCl)nc(Nc2ccc3ccccc3c2)n1`, which EC50 is on record?
Answer: Its EC50 is 2500 nM.

Question: How did the EC50 turn out when `COc1ccc(N(C(=O)CCl)C(C(=O)NCCc2ccccc2)c2cccs2)cc1` (centres undefined) was run?
Answer: Its EC50 is 1690 nM.
